According to ChEMBL document CHEMBL1926579, “N-Aryl-2-phenyl-2,3-dihydro-imidazo[1,2-b]pyrazole-1-carboxamides 7-substituted strongly inhibiting both fMLP-OMe- and IL-8-induced human neutrophil chemotaxis” (Eur J Med Chem, 2012):
Active and inactive are the calls of the source. The rule behind the calls is not given here.

How the values were obtained:
Homo sapiens [1] = species: Homo sapiens; assay: Induction of Akt phosphorylation in fMLP-OMe-stimulated human neutrophils
Homo sapiens [2] = species: Homo sapiens; assay: Induction of Akt phosphorylation in IL8-stimulated human neutrophils
[3] = Antiinflammatory activity in human neutrophils assessed as inhibition of IL8-induced chemotaxis preincubated for 10 mins; type: functional, cell-based; settings: Neutrophil
Outline: (§1)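 Neutrophils from healthy donors' blood, isolated by dextran sedimentation, Ficoll–Paque centrifugation and hypotonic red-cell lysis, held in KRPG pH 7.4 at room temperature. Cells preincubated with compound 10 min. 48-well microchemotaxis chamber; compound in the upper compartment at 10^-12 to 10^-6 M in KRPG with 1 mg/mL BSA. Attractant in the lower compartment: fMLP-OMe 10 nM or CXCL8/IL8 1 nM.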

[4] = Antiinflammatory activity in human neutrophils assessed as inhibition of fMLP-OMe-induced chemotaxis preincubated for 10 mins; type: functional, cell-based; settings: Neutrophil; outline: as §1

Row | Activity (Homo sapiens [1]) | Activity (Homo sapiens [2]) | IC50 [3] | IC50 [4] | SMILES
1 | inactive | inactive | 1.2 nM | 3.9 nM | NC(=O)c1cnn2c1N(C(=O)Nc1cccc(F)c1)C(c1ccccc1)C2 (stereo not drawn)
2 | – | – | 6.2 nM | > 1000 nM | NC(=O)c1cnn2c1N(C(=O)Nc1ccccc1F)C(c1ccccc1)C2 (stereo not drawn)
3 | – | – | > 1000 nM | 95 nM | O=C(Nc1ccc(F)cc1)N1c2ccnn2CC1c1ccccc1 (stereo not drawn)
4 | – | – | > 1000 nM | 5.4 nM | O=C(Nc1ccccc1F)N1c2ccnn2CC1c1ccccc1 (stereo not drawn)
5 | – | – | > 1000 nM | 10.3 nM | CCOC(=O)c1cnn2c1N(C(=O)Nc1ccc(F)cc1)C(c1ccccc1)C2 (stereo not drawn)
6 | – | – | 206 nM | 13.8 nM | CCOC(=O)c1cnn2c1N(C(=O)Nc1cccc3ccccc13)C(c1ccccc1)C2 (stereo not drawn)
7 | – | – | > 1000 nM | 138 nM | O=C(NC1CC1)c1cnn2c1N(C(=O)Nc1cccc(F)c1)C(c1ccccc1)C2 (stereo not drawn)
8 | – | – | 7.5 nM | 116 nM | CCOC(=O)c1cnn2c1N(C(=O)Nc1ccccc1F)C(c1ccccc1)C2 (stereo not drawn)
9 | – | – | > 1000 nM | 980 nM | O=C(c1cnn2c1N(C(=O)Nc1ccccc1)C(c1ccccc1)C2)N1CCCCC1 (stereo not drawn)
10 | – | – | > 1000 nM | > 1000 nM | O=C(Nc1cccc2ccccc12)N1c2ccnn2CC1c1ccccc1 (stereo not drawn)
11 | – | – | 13.2 nM | 123 nM | O=C(NC1CC1)c1cnn2c1N(C(=O)Nc1ccccc1)C(c1ccccc1)C2 (stereo not drawn)
12 | – | – | > 1000 nM | 12.1 nM | O=C(Nc1cccc(F)c1)N1c2ccnn2CC1c1ccccc1 (stereo not drawn)
13 | – | – | > 1000 nM | 4.8 nM | O=C(Nc1ccccc1)N1c2ccnn2CC1c1ccccc1 (stereo not drawn)
14 | – | – | 484 nM | 11.4 nM | NC(=O)c1cnn2c1N(C(=O)Nc1ccc(F)cc1)C(c1ccccc1)C2 (stereo not drawn)
15 | – | – | > 1000 nM | 110 nM | NC(=O)c1cnn2c1N(C(=O)Nc1cccc3ccccc13)C(c1ccccc1)C2 (stereo not drawn)
16 | – | – | 1.2 nM | 5.5 nM | O=C(c1cnn2c1N(C(=O)Nc1cccc(F)c1)C(c1ccccc1)C2)N1CCCCC1 (stereo not drawn)
17 | – | – | > 1000 nM | 98 nM | CCOC(=O)c1cnn2c1N(C(=O)Nc1ccccc1)C(c1ccccc1)C2 (stereo not drawn)
18 | – | – | 111 nM | 9.2 nM | CCOC(=O)c1cnn2c1N(C(=O)Nc1cccc(F)c1)C(c1ccccc1)C2 (stereo not drawn)
